Experimental data from different studies.
Target: Casein kinase II subunit alpha (CSNK2A1, Homo sapiens, UniProt P68400)

| SMILES | test | setting | endpoint | value |
| --- | --- | --- | --- | --- |
| O=C(Nc1cnn(-c2csc(C(=O)NC3COC3)c2)c1)Nc1c(F)cccc1Cl | enzyme activity, inhibitor | 5 µM | remaining activity | 90.5% |
| C[C@@H]1CN(c2cc(-c3nn(C)c4ccc(OC5(C)CC5)cc34)ncn2)C[C@H](C)O1 | cell-free assay, competition with immobilised ligand | 1 µM | remaining binding | 76% |
| CCN(CC)CCNC(=O)c1c(C)[nH]c(/C=C2\C(=O)Nc3ccc(F)cc32)c1C | enzyme activity, inhibitor | 0.3 µM | inhibition | -7% |
| FC(F)c1nc2ccccc2n1-c1nc(N2CCOCC2)nc(N2CCOCC2)n1 | enzyme activity, inhibitor | 10 µM | remaining activity | 54% |
| Nc1nc(NC2CCCCC2)sc1C(=O)c1ccccc1 | enzyme activity, inhibitor | 10 µM | remaining activity | 114% |
| CN(c1ncccc1CNc1nc(Nc2ccc3c(c2)CC(=O)N3)ncc1C(F)(F)F)S(C)(=O)=O | enzyme activity, inhibitor | 1 µM | inhibition | 50.7% |
| COc1cc(Nc2cnc(C#N)c(O[C@H](C)CN(C)C)n2)ncc1-c1cnn(C)c1 | enzyme activity, inhibitor, radiometric | 10 µM | remaining activity | 87% |
| O=C1CCc2cc(Nc3cc(OC4CCOCC4)c([N+](=O)[O-])cc3Cl)ccc2N1 | cell-free assay, competition with immobilised ligand | 1 µM | remaining binding | 84% |
| COc1cc(/C=C/C(=O)CC(=O)/C=C/c2ccc(O)c(OC)c2)ccc1O | enzyme activity, inhibitor | 1 µM | activity vs control | 106% |
| Cn1c2c(Cl)c(Cl)ccc2c2cc(N)[nH]c(=O)c21 | thermal stability, DSF | 10 µM | ΔTm | 2.8 °C |
| Cc1ccc(NC(=O)c2ccc(C)c(C(F)(F)F)c2)cc1C#Cc1nn(C2CCC(O)CC2)c2ncnc(N)c12 (stereo not shown) | cell-free assay, inhibitor | 10 µM | remaining signal | 105% |
| Cc1cnc(NC2CCOCC2)nc1-n1cnc(C(=O)NC(CN)c2cc(F)cc(Cl)c2)c1 (stereo not shown) | enzyme activity, inhibitor, radiometric | 1 µM | remaining activity | 106% |
| C[C@H](NC(=O)c1cnc2n1[C@](C)(Cc1ccc(C#N)cc1)C(=O)N2c1cc(Cl)c(F)c(Cl)c1)C(=O)NC1(c2ccccn2)CC1 | cell-free assay, competition with immobilised ligand | 1 µM | remaining binding | 81% |
| C#Cc1cccc(Nc2ncnc3cc(OCCOC)c(OCCOC)cc23)c1 | cell-free assay | 0.5 µM | remaining signal | 78.9% |
| Cn1c2c(Cl)c(Cl)ccc2c2cc[nH]c(=O)c21 | thermal stability, DSF | 10 µM | ΔTm | 1.3 °C |
| O=C1NC(=O)c2cc(Nc3ccc(F)cc3)c(Nc3ccc(F)cc3)cc21 | cell-free assay, inhibitor | 0.5 µM | remaining signal | 95.7% |

| SMILES | test | setting | endpoint | value |
| --- | --- | --- | --- | --- |
| CN([C@@H]1CCc2c(CC(=O)O)c3ccccc3n2C1)S(=O)(=O)c1ccc(F)cc1 | cell-free assay, competition with immobilised ligand | 1 µM | remaining binding | 82% |
| Cc1ccc(Nc2nccc(N(C)c3ccc4c(C)n(C)nc4c3)n2)cc1S(N)(=O)=O | enzyme activity, inhibitor | 10 µM | inhibition | -7% |
| C[S+]([O-])c1ccc(-c2nc(-c3ccncc3)c(-c3ccc(F)cc3)[nH]2)cc1 (stereo not shown) | cell-free assay | 0.5 µM | remaining signal | 86.2% |
| Cc1ccc(C(=O)Nc2ccc(CN3CCN(C)CC3)c(C(F)(F)F)c2)cc1C#Cc1cnc2cccnn12 | enzyme activity, inhibitor | 23.5 nM | remaining activity | 98% |
| CC(C)(C)c1nc(-c2cccc(NS(=O)(=O)c3c(F)cccc3F)c2F)c(-c2ccnc(N)n2)s1 | enzyme activity, inhibitor, radiometric | 1 µM | remaining activity | 85% |
| Cn1cc(Cl)c2c(Oc3c(F)cc(Nc4cc(Cl)nc(N)n4)cc3F)ccnc21 | cell-free assay, competition with immobilised ligand | 0.1 µM | remaining binding | 98% |
| Cn1c2c(c3ccc(Cl)c(Cl)c31)C(C#N)C(C)(C)NC2=O (stereo not shown) | thermal stability, DSF | 10 µM | ΔTm | 2.6 °C |
| Nc1nc(Nc2ccccc2)sc1C(=O)c1c(F)cccc1F | enzyme activity, inhibitor | 10 µM | remaining activity | 111% |
| COc1cccc(CNC(=O)c2nc3scc(COCc4ccc(C(=O)O)cc4)c3c(=O)[nH]2)c1 | cell-free assay, competition with immobilised ligand | 1 µM | remaining binding | 90.7% |
| Cn1c2c(c3ccccc31)C(C#N)C(C)(C)NC2=O (stereo not shown) | thermal stability, DSF | 10 µM | ΔTm | 0.8 °C |
| COc1cc(Cl)c(C(=O)N[C@@H](CN[C@H]2CC[C@@H](N)CC2)Cc2ccc(C#N)cc2)cc1-c1ccc(CN[C@H](C)c2ccc(C)cc2)o1 | enzyme activity, inhibitor | 1 µM | remaining activity | 104% |
| CN([C@@H]1CCc2c(CC(=O)O)c3cc(S(C)(=O)=O)ccc3n2C1)S(=O)(=O)c1ccc(F)cc1 | cell-free assay, competition with immobilised ligand | 1 µM | remaining binding | 91% |
| Cn1c(=O)n(-c2ccc(C(C)(C)C#N)cc2)c2c3cc(-c4cnc5ccccc5c4)ccc3ncc21 | enzyme activity, inhibitor | 10 µM | remaining activity | 79% |
| NS(=O)(=O)c1cc(NC(=O)Cc2ccccc2)ccc1Oc1cccc(Cl)c1 | cell-free assay, competition with immobilised ligand | 1 µM | remaining binding | 96% |
| COc1cc2ncnc(Nc3ccc(Oc4ccccc4)cc3C)c2cc1OC | enzyme activity, inhibitor | 1 µM | inhibition | 11% |
